According to ChEMBL document CHEMBL1154614, “Synthesis and evaluation of stable bidentate transition metal complexes of 1-(chloromethyl)-5-hydroxy-3-(5,6,7-trimethoxyindol-2-ylcarbonyl)-2,3-dihydro-1H-pyrrolo[3,2-f]quinoline (seco-6-azaCBI-TMI) as hypoxia selective cytotoxins” (J Med Chem, 2009):

Legend:
UV4 = experiment: Cytotoxicity against hamster UV4 cells after 4 hrs under aerobic conditions; assay type: cell-based; settings: Cricetulus griseus, UV4, 4 h
Procedure, shortened: (§1)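 Attached log-phase cells exposed to compound for 4 h under aerobic conditions; compounds formulated in DMSO, final DMSO <1%. IC50 = concentration giving 50% inhibition of cell proliferation. Mean ± SEM of >2 determinations.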

[1] = Cytotoxicity against mouse EMT6V cells after 4 hrs under aerobic conditions; assay type: functional, cell-based; procedure, shortened: as §1
SK-OV-3 [2] = experiment: Cytotoxicity against human SKOV3 cells after 4 hrs under aerobic conditions; assay type: functional, cell-based; settings: SK-OV-3, 4 h; procedure, shortened: as §1
CHO-AA8 = experiment: Cytotoxicity against hamster AA8 cells after 4 hrs under aerobic conditions; assay type: cell-based; settings: Cricetulus griseus, CHO-AA8, 4 h; procedure, shortened: as §1
A549 [3] = experiment: Cytotoxicity against human A549 cells after 4 hrs under aerobic conditions; assay type: functional, cell-based; settings: A549, 4 h; procedure, shortened: as §1
[4] = Solubility in alpha-MEM in presence of FCS; assay type: physicochemical; settings: alpha-MEM with FCS
SK-OV-3 [5] = experiment: Hypoxic cytotoxicity ratio, ratio of IC50 for human SKOV3 cells under aerobic condition to IC50 for human SKOV3 cells after 4 hrs under hypoxic condition; assay type: functional
Procedure, shortened: (§2)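 Attached log-phase cells given 4 h compound exposure in parallel under oxic and hypoxic conditions; compounds in DMSO, final DMSO <1%. IC50 for inhibition of cell proliferation. Ratio = aerobic IC50/hypoxic IC50, calculated within each experiment.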

A549 [6] = experiment: Hypoxic cytotoxicity ratio, ratio of IC50 for human A549 cells under aerobic condition to IC50 for human A549 cells after 4 hrs under hypoxic condition; assay type: functional; procedure, shortened: as §2

Structure (SMILES) | IC50 (UV4) [nM] | IC50 [1] [nM] | IC50 (SK-OV-3 [2]) [nM] | IC50 (CHO-AA8) [nM] | IC50 (A549 [3]) [nM] | solubility [4] [µM] | Ratio IC50 (SK-OV-3 [5]) | Ratio IC50 (A549 [6])
COc1cc2cc(C(=O)N3C[C@@H](CCl)c4c3cc(O)c3ncccc43)[nH]c2c(OC)c1OC | 0.04 | 0.03 | 0.11 | 0.07 | 0.04 |  |  | 
COc1cc2cc(C(=O)N3CC(CCl)c4c3cc(O)c3ncccc43)[nH]c2c(OC)c1OC (racemic) | 0.07 | 0.05 | 0.26 | 0.14 | 0.06 | 30 | 0.69 | 0.76
CN(C)CCOc1ccc2[nH]c(C(=O)N3CC(CCl)c4c3cc(O)c3ncccc43)cc2c1 (stereo not given) | 1.7 | 0.74 | 6.9 | 4.4 | 1.3 | 32 | 0.56 | 1.11
COc1ccc(/C=C/C(=O)N2CC(CCl)c3c2cc(O)c2ncccc32)cc1O (stereo not given) |  |  | 0.17 |  | 0.18 | 110 |  | 
COc1ccc(/C=C/C(=O)N2CC(CCl)c3c2cc(O)c2ncccc32)cc1 (stereo not given) |  |  | 0.29 |  | 0.09 | 40 |  | 
COc1ccc2[nH]c(C(=O)N3CC(CCl)c4c3cc(O)c3ncccc43)cc2c1 (stereo not given) |  |  | 0.27 |  | 0.08 | 110 | 0.91 | 1.51
CN(C)CCOc1ccc(/C=C/C(=O)N2CC(CCl)c3c2cc(O)c2ncccc32)cc1 (stereo not given) | 0.73 | 0.58 | 1.9 | 2.6 | 0.92 | 860 | 0.65 | 0.86
COc1cc2cc(C(=O)N3C[C@H](CCl)c4c3cc(O)c3ncccc43)[nH]c2c(OC)c1OC | 4.6 | 7.3 | 8.5 | 22 | 8.8 |  |  | 
